Source: ChEMBL document CHEMBL1138791, “Acyl sulfonamide anti-proliferatives: benzene substituent structure-activity relationships for a novel class of antitumor agents” (J Med Chem, 2004)

What was measured:
HCT-116 [1] = assay: Diameter of zone of inhibition for cell colony formation of solid tumor HCT116 at the dose of 210 ug; assay type: functional, Homo sapiens
Summary of the method: (§1)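 HCT116, L1210 leukaemia and normal fibroblast cells were seeded in soft agar in separate 60 mm dishes. The compound was applied to a filter-paper disk laid on the agar. Colony-formation inhibition zones were read after 6–7 days at 37 °C and expressed in zone units (200 units = 6.5 mm; 950 = total inhibition; 0 = none). n > 2 unless otherwise indicated.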

[2] = Diameter of zone of inhibition for cell colony formation of normal fibroblast at the dose of 210 ug; Range is 0-6.5; assay type: functional, Homo sapiens
Summary of the method: (§2)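 Soft agar disk diffusion: leukemia (L1210), solid tumor (HCT116, or colon H15) and normal fibroblast cells seeded in soft agar in separate 60 mm dishes. Compound applied to a filter paper disk (dose in μg/disk) set on the agar. Colony-formation inhibition zones read after 6–7 days at 37 °C. 200 zone units = 6.5 mm; 950 = total inhibition; a range marks partial colony shrinkage. n > 2 unless noted.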

L1210 [3] = assay: Diameter of zone of inhibition for cell colony formation of leukemia L1210 at the dose of 210 ug; Range is 0-5.525; assay type: functional, Mus musculus; summary of the method: as §2
HL-60 = assay: Growth inhibitory activity against human leukemia HL-60 (TB) cell line; assay type: functional; design: unit not given here
Mus musculus [4] = assay: Tumor growth delay of human HCT116 colorectal carcinoma in mice after intravenous administration at dose of 64 mg/kg; assay type: functional
Summary of the method: (§3)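 Female nude mice were implanted with HCT116 tumour tissue from donor mice and randomized once tumours averaged 100 mm3. The sodium salt in saline (pH 7.4) was given by iv bolus on days 1–5 and 8–12. Tumour volumes were recorded twice weekly. TGD = T − C, the time to reach 500 mm3 taken from a fitted tumour-growth model.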

Mus musculus [5] = assay: Tumor growth delay of human HCT116 colorectal carcinoma in mice after intravenous administration at dose of 128 mg/kg; assay type: functional; summary of the method: as §3
NCI-H522 = assay: Growth inhibitory activity against human lung NCI-H522 cell line; assay type: functional
Summary of the method: (§4)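 Cell-line screen run at NCI by published procedures. […] The mean graph midpoint is taken across all human cancer cell lines successfully tested.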

[6] = tested on: Panel (Carcinoma cell lines); assay: Mean graph mid point value for cytotoxic activity against human cancer cell lines was determined; assay type: functional; summary of the method: as §4
SW-620 = assay: Growth inhibitory activity against human colon SW620 cell line; assay type: functional; summary of the method: as §4
Mus musculus [7] = assay: Tumor growth delay of human HCT116 colorectal carcinoma in mice after intravenous administration at dose of 85 mg/kg; assay type: functional; summary of the method: as §3
RXF 393 = assay: Growth inhibitory activity against human renal RXF-393 cell line; assay type: functional; summary of the method: as §4
HT-29 = assay: Growth inhibitory activity against human colon HT-29 cell line; assay type: functional; summary of the method: as §4
HCT-116 [8] = assay: Growth inhibitory activity against human colon HCT116 cell line; assay type: functional; summary of the method: as §4
MCF7 = assay: Growth inhibitory activity against human breast MCF-7 cell line; assay type: functional; summary of the method: as §4
[9] = Diameter of zone of inhibition for cell colony formation of normal fibroblast at the dose of 200 ug; Range is 0-4.875; assay type: functional, Homo sapiens; summary of the method: as §2
L1210 [10] = assay: Diameter of zone of inhibition for cell colony formation of leukemia L1210 at the dose of 200 ug; assay type: functional, Mus musculus; summary of the method: as §2
HCT-116 [11] = assay: Diameter of zone of inhibition for cell colony formation of solid tumor HCT116 at the dose of 200 ug; assay type: functional, Homo sapiens; summary of the method: as §1
[12] = Diameter of zone of inhibition for cell colony formation of normal fibroblast at the dose of 200 ug; Range is 0-11; assay type: functional, Homo sapiens; summary of the method: as §2
L1210 [13] = assay: Diameter of zone of inhibition for cell colony formation of L1210 leukemia cell lines at the dose of 200 ug; assay type: functional, Mus musculus; summary of the method: as §2
Mus musculus [14] = assay: Tumor growth delay of human HCT116 colorectal carcinoma in mice after intravenous administration at dose of 100 mg/kg; assay type: functional
[15] = Diameter of zone of inhibition for cell colony formation of solid tumor H15 at the dose of 210 ug; assay type: functional, Homo sapiens; summary of the method: as §2
L1210 [16] = assay: Diameter of zone of inhibition for cell colony formation of leukemia L1210 at the dose of 210 ug; assay type: functional, Mus musculus; summary of the method: as §2
[17] = Diameter of zone of inhibition for cell colony formation of normal fibroblast at the dose of 210 ug; Range is 0-11.375; assay type: functional, Homo sapiens; summary of the method: as §2
Mus musculus [18] = assay: Tumor growth delay of human HCT116 colorectal carcinoma in mice after intravenous administration at dose of 32 mg/kg; assay type: functional; summary of the method: as §3
Mus musculus [19] = assay: Tumor growth delay of human HCT116 colorectal carcinoma in mice after intravenous administration at dose of 63 mg/kg; assay type: functional; summary of the method: as §3
L1210 [20] = assay: Diameter of zone of inhibition for cell colony formation of leukemia L1210 at the dose of 190 ug; assay type: functional, Mus musculus; summary of the method: as §2
HCT-116 [21] = assay: Diameter of zone of inhibition for cell colony formation of solid tumor HCT116 at the dose of 190 ug; assay type: functional, Homo sapiens; summary of the method: as §2
[22] = Diameter of zone of inhibition for cell colony formation of normal fibroblast at the dose of 190 ug; Range is 0-2.275; assay type: functional, Homo sapiens; summary of the method: as §2
[23] = Diameter of zone of inhibition for cell colony formation of normal fibroblast at the dose of 210 ug; Range is 0-2.6; assay type: functional, Homo sapiens; summary of the method: as §2
[24] = Diameter of zone of inhibition for cell colony formation of normal fibroblast at the dose of 190 ug; Range is 0-.975; assay type: functional, Homo sapiens; summary of the method: as §2

SMILES: O=C(NS(=O)(=O)c1cc(Cl)cc(Cl)c1)c1ccc(Cl)cc1Cl
- Inhibition (HCT-116 [1]): 12.35 mm
- Inhibition [2]: 6.5 mm
- Inhibition (L1210 [3]): 5.52 mm

SMILES: O=C(NS(=O)(=O)c1ccccc1)c1ccc(Cl)cc1Cl
- GI50 (HL-60): 32.9
- Growth delay (Mus musculus [4]): 14 days
- Growth delay (Mus musculus [5]): 22 days
- GI50 (NCI-H522): 18.7 µM
- MGM [6]: 33.1
- GI50 (SW-620): 8.6 µM
- Growth delay (Mus musculus [7]): 15 days
- GI50 (RXF 393): 4.3 µM
- GI50 (HT-29): 52 µM
- GI50 (HCT-116 [8]): 5.4 µM
- GI50 (MCF7): 18.9 µM

SMILES: O=C(NS(=O)(=O)c1ccc(Cl)cc1)c1ccc(Cl)c(Cl)c1
- Inhibition [9]: 4.87 mm
- Inhibition (L1210 [10]): 6.5 mm
- Inhibition (HCT-116 [11]): 13 mm

SMILES: O=C(NS(=O)(=O)c1ccc(Cl)cc1)c1ccc(Cl)cc1Cl
- GI50 (HL-60): 34.7
- Inhibition [12]: 11 mm
- GI50 (NCI-H522): 8.6 µM
- MGM [6]: 26.3
- GI50 (SW-620): 39.6 µM
- GI50 (RXF 393): 11 µM
- GI50 (HT-29): 54.8 µM
- GI50 (HCT-116 [8]): 5.3 µM
- GI50 (MCF7): 1.5 µM
- Inhibition (L1210 [13]): 6.5 mm
- Inhibition (HCT-116 [11]): 19.5 mm

SMILES: CCc1c2c(nc3ccc(OC(=O)N4CCC(N5CCCCC5)CC4)cc13)-c1cc3c(c(=O)n1C2)COC(=O)[C@]3(O)CC.Cl
- Growth delay (Mus musculus [14]): 15 days

SMILES: O=C(NS(=O)(=O)c1ccc(Cl)cc1)c1ccc(Br)cc1Cl
- Inhibition [15]: 14.95 mm
- Inhibition (L1210 [16]): 6.5 mm
- Inhibition [17]: 11.37 mm
- Growth delay (Mus musculus [18]): 12 days
- Growth delay (Mus musculus [19]): 23 days

SMILES: O=C(NS(=O)(=O)c1ccc(Cl)cc1)c1ccc(Cl)cc1
- Inhibition (L1210 [20]): 5.85 mm
- Inhibition (HCT-116 [21]): 10.72 mm
- Inhibition [22]: 2.27 mm

SMILES: O=C(NS(=O)(=O)c1ccc(Cl)cc1)c1cc(Cl)cc(Cl)c1
- Inhibition (HCT-116 [1]): 10.72 mm
- Inhibition (L1210 [16]): 4.87 mm
- Inhibition [23]: 2.6 mm

SMILES: O=C(NS(=O)(=O)c1ccc(Cl)cc1)c1cccc(Br)c1
- Inhibition (L1210 [20]): 6.82 mm
- Inhibition (HCT-116 [21]): 10.4 mm
- Inhibition [24]: 0.97 mm
